We go through 53 compounds from ChEMBL document CHEMBL1125592, “Calcium channel blocking and positive inotropic activities of ethyl 5-cyano-1,4-dihydro-6-methyl-2-[(phenylsulfonyl)methyl]-4-aryl-3- pyridine-carboxylate and analogues. Synthesis and structure-activity relationships” (J Med Chem, 1991).

SMILES strings stand for the structures. Where only a bound is given, the exact number is not on record here.

In the experiment the target is Voltage-gated L-type calcium channel (Rattus norvegicus, UniProt P22002+Q02485+P27732). The experiment is described as follows: Affinity to bind dihydropyridine receptor (DHP receptor) by inhibiting the radioligand [3H]nitrendipine. The class given is protein assay. In a few lines:
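[3H]nitrendipine displacement, rat brain cortical membranes. Each compound first screened at 1000 nM; if inhibition exceeded 40%, a four- to seven-point curve with unlabeled compound was run. IC50 generally mean of two experiments, each in triplicate. ">1000 nM" means under 40% inhibition of control binding at 1000 nM.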

Regarding `CCO/C(O)=C1\C(C[S+]([O-])c2ccccc2)=NC(C)=C(C#N)C1c1ccccc1` (stereo not drawn), the IC50 is above 1 µM. Next, `CCO/C(O)=C1\C(CSc2ccccc2)=NC(C)=C(C#N)C1c1cccc([N+](=O)[O-])c1` (stereo not drawn): 0.87 µM. Next, `CCO/C(O)=C1\C(CSc2ccc(OC)cc2)=NC(C)=C(C#N)C1c1ccccc1C(F)(F)F` (stereo not drawn): 0.071 µM; `CCO/C(O)=C1\C(CS(=O)(=O)c2ccncc2)=NC(C)=C(C#N)C1c1cccc(Cl)c1Cl` (stereo not drawn): 0.434 µM. Next, `CCOC(=O)C1=C(C)N=C(C[S+]([O-])c2ccccn2)/C(=C(/O)OCC)C1c1ccccc1C(F)(F)F` (stereo not drawn): 0.01 µM. For the compound `CCO/C(O)=C1\C(CSc2ccncc2)=NC(C)=C(C#N)C1c1ccccc1C(F)(F)F` (stereo not drawn), the IC50 was determined as 1 µM. As to `CCO/C(O)=C1\C(C[S+]([O-])c2ccc(Cl)cc2)=NC(C)=C(C#N)C1c1ccccc1C(F)(F)F` (stereo not drawn), the IC50 was above 1 µM. On to `CCCCc1ccc(SCC2=NC(C)=C(C#N)C(c3ccccc3C(F)(F)F)/C2=C(\O)OCC)c(C)c1` (stereo not drawn), for which the IC50 was above 1 µM. Next, `CCO/C(O)=C1\C(CS(=O)(=O)c2ccccc2)=NC(C)=C(C#N)C1c1cccc[n+]1[O-]` (stereo not drawn): above 1 µM; `CCO/C(O)=C1\C(CSc2ccccc2C)=NC(C)=C(C#N)C1c1ccccc1C(F)(F)F` (stereo not drawn): above 1 µM. Next, `CCO/C(O)=C1\C(CS(=O)(=O)c2ccncc2)=NC(C)=C(C#N)C1c1ccccc1Cl` (stereo not drawn): 0.713 µM; `CCO/C(O)=C1\C(CSc2ccncc2)=NC(C)=C(C#N)C1c1cccc(Cl)c1Cl` (stereo not drawn): 1.4 µM. Next, `CCO/C(O)=C1\C(CS(=O)(=O)c2ccccc2)=NC(C)=C(C#N)C1c1cccnc1` (stereo not drawn): above 1 µM. Regarding `CCOC(=O)C1=C(C)NC(C[S+]([O-])c2ccccc2C)=C(C(=O)OCC)C1c1ccccc1C(F)(F)F` (stereo in doubt; 10a), the IC50 was 0.16 µM. Next, `CC1=C(C#N)C(c2ccccc2C(F)(F)F)/C(=C(\O)OCC(O)CO)C(CS(=O)(=O)c2ccccc2)=N1` (stereo not drawn): above 1 µM.

For the compound `CO/C(O)=C1\C(CSc2ccccc2)=NC(C)=C(C#N)C1c1ccccc1C(F)(F)F` (stereo not drawn), the IC50 amounted to 1 µM. Next, `CCO/C(O)=C1\C(CSc2ccccc2)=NC(C)=C(C#N)C1c1ccco1` (stereo not drawn): 1.354 µM. For `CCCCc1ccc(S(=O)(=O)CC2=NC(C)=C(C#N)C(c3ccccc3C(F)(F)F)/C2=C(\O)OCC)c(C)c1` (stereo not drawn), the IC50 was above 1 µM. Next, `CCOC(=O)C1=C(C)N=C(C[S+]([O-])c2ccccc2)/C(=C(/O)OCC)C1c1cccnc1` (stereo not drawn): above 1 µM; `CCO/C(O)=C1\C(CS(=O)(=O)c2ccccc2)=NC(C)=C(C#N)C1c1ccco1` (stereo not drawn): 0.254 µM.

Take `CCOC(=O)C1=C(C)N=C(CSc2ccccc2)/C(=C(/O)OCC)C1c1cccnc1` (stereo not drawn): the IC50 was 0.523 µM. Next, `CCOC(=O)C1=C(C)N=C(CSc2ccccc2C)/C(=C(/O)OCC)C1c1ccccc1C(F)(F)F` (stereo not drawn): 0.049 µM; `CCOC(=O)C1=C(C)N=C(CSc2ccccc2)/C(=C(/O)OCC)C1c1ccccc1C(F)(F)F` (stereo not drawn): 0.0016 µM. Next, `C=CCO/C(O)=C1\C(CSc2ccccc2)=NC(C)=C(C#N)C1c1ccccc1C(F)(F)F` (stereo not drawn): 0.58 µM. Next, `CCO/C(O)=C1\C(C[S+]([O-])c2ccccn2)=NC(C)=C(C#N)C1c1ccccc1C(F)(F)F` (stereo not drawn): 1.9 µM; `CC1=C(C#N)C(c2ccccc2C(F)(F)F)C(C(=O)O)=C(C[S+]([O-])c2ccccc2)N1` (stereo not drawn): above 1 µM; `CCO/C(O)=C1\C(C[S+]([O-])c2ccc(Cl)c(Cl)c2)=NC(C)=C(C#N)C1c1ccccc1C(F)(F)F` (stereo not drawn): 0.681 µM. For `CCOC(=O)C1=C(C[S+]([O-])c2ccccc2)N(C)C(C)=C(C#N)C1c1ccccc1C(F)(F)F` (stereo not drawn), the IC50 is above 1 µM. Next, `CCO/C(O)=C1\C(CSc2ccc(Cl)c(Cl)c2)=NC(C)=C(C#N)C1c1ccccc1C(F)(F)F` (stereo not drawn): 0.069 µM.

In the case of `CC1=C(C#N)C(c2ccccc2C(F)(F)F)/C(=C(\O)OCCN2CCOCC2)C(C[S+]([O-])c2ccccc2)=N1` (stereo not drawn), the IC50 was above 1 µM.

As for `CCO/C(O)=C1\C(CSc2ccncc2)=NC(C)=C(C#N)C1c1ccccc1Cl` (stereo not drawn), the IC50 is 0.366 µM. Next, `CCOC(=O)C1=C(C)N=C(C[S+]([O-])c2ccc(OC)cc2)/C(=C(/O)OCC)C1c1ccccc1C(F)(F)F` (stereo in doubt; 8b): 0.018 µM. Next, `CCO/C(O)=C1\C(C[S+]([O-])c2ccccc2)=NC(C)=C(C#N)C1C1CCCCC1` (stereo not drawn): above 1 µM; `CCO/C(O)=C1\C(CSc2ccccc2Cl)=NC(C)=C(C#N)C1c1ccccc1C(F)(F)F` (stereo not drawn): above 1 µM; `CCO/C(O)=C1\C(CS(=O)(=O)c2ccccc2)=NC(C)=C(C#N)C1c1ccccc1Cl` (stereo not drawn): 0.72 µM. `CC1=C(C#N)C(c2ccccc2C(F)(F)F)C(C(=O)O)=C(CSc2ccccc2)N1` (stereo not drawn): the IC50 is above 1 µM.

For the compound `CCOC(=O)C1=C(C)N=C(C[S+]([O-])c2ccc(OC)cc2)/C(=C(/O)OCC)C1c1ccccc1C(F)(F)F` (stereo in doubt; 8a), the IC50 came to 0.021 µM. For the compound `CCO/C(O)=C1\C(CSc2ccccc2)=NC(C)=C(C#N)C1c1ccccc1C(F)(F)F` (stereo not drawn), the IC50 is 0.45 µM. Next, `CCOC(=O)C1=C(C)N=C(CSc2ccncc2)/C(=C(/O)OCC)C1c1ccccc1C(F)(F)F` (stereo not drawn): 0.0325 µM.

For `CCOC(=O)C1=C(C)N=C(CSc2ccccn2)/C(=C(/O)OCC)C1c1ccccc1C(F)(F)F` (stereo not drawn), the IC50 was found to be 0.051 µM. Next, `CCO/C(O)=C1\C(C[S+]([O-])c2ccc(NC(C)=O)cc2)=NC(C)=C(C#N)C1c1ccccc1C(F)(F)F` (stereo not drawn): above 1 µM; `CCO/C(O)=C1\C(CSc2ccccc2)=NC(C)=C(C#N)C1c1ccccn1` (stereo not drawn): above 1 µM.

For `CCO/C(O)=C1\C(CSc2ccccn2)=NC(C)=C(C#N)C1c1ccccc1C(F)(F)F` (stereo not drawn), the IC50 was above 1 µM. Next, `CCO/C(O)=C1\C(C[S+]([O-])c2ccccc2)=NC(C)=C(C#N)C1c1ccccn1` (stereo not drawn): above 1 µM; `CCO/C(O)=C1\C(C[S+]([O-])c2ccccc2)=NC(C)=C(C#N)C1c1ccccc1OC(F)F` (stereo not drawn): above 1 µM.

Regarding `CCOC(=O)C1=C(C)N=C(C[S+]([O-])c2ccncc2)/C(=C(/O)OCC)C1c1ccccc1C(F)(F)F` (stereo not drawn), the IC50 is 0.0374 µM. Next, `CCOC(=O)C1=C(C)N=C(C[S+]([O-])c2ccccc2)/C(=C(/O)OCC)C1c1ccccc1C(F)(F)F` (stereo not drawn): 0.027 µM; `CCOC(=O)C1=C(C)NC(C[S+]([O-])c2ccccc2C)=C(C(=O)OCC)C1c1ccccc1C(F)(F)F` (stereo in doubt; 10b): 0.17 µM; `CCO/C(O)=C1\C(C[S+]([O-])c2ccccc2)=NC(C)=C(C#N)C1c1ccco1` (stereo not drawn): above 1 µM.

For the compound `CC1=C(C#N)C(c2ccccc2C(F)(F)F)/C(=C(\O)OCCO)C(C[S+]([O-])c2ccccc2)=N1` (stereo not drawn), the IC50 worked out at 1 µM. Next, `CCO/C(O)=C1\C(CSc2ccccc2Cl)=NC(C)=C(C(=O)OC)C1c1ccccc1C(F)(F)F` (stereo not drawn): 0.036 µM; `CCO/C(O)=C1\C(CSc2ccccc2F)=NC(C)=C(C#N)C1c1ccccc1C(F)(F)F` (stereo not drawn): 0.267 µM. For `CCO/C(O)=C1\C(CSc2ccccc2)=NC(C)=C(C#N)C1c1ccccc1` (stereo not drawn), the IC50 was above 1 µM.

By IC50 is commonly meant the concentration that gives 50% inhibition.
